Results as given in ChEMBL document CHEMBL1123103, “Pyrimidinones. 1. 2-Amino-5-halo-6-aryl-4(3H)-pyrimidinones. Interferon-inducing antiviral agents” (1985).

How the values were obtained:
Format in all cases: functional
[1] = tested on: Human alphaherpesvirus 1; test: Intraperitoneal administration against herpes simplex virus type-1 (HSV-1) infected mice
Summary of the method: (§1)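 ICR or CD-1 mice got drug ip in saline as the total daily dose (mg/kg/day). It was split into doses at -40, -28, -20, -3 and +3 h relative to ip inoculation with 5.6×10^4 pfu HSV-1. Mice were followed for 22 days, 15/group. Protection index = (control mortality − treated mortality)/control mortality; >0.25 counted active. Only the lowest protective dose is recorded.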

[2] = tested on: Semliki Forest virus; test: Effective dose administered perorally againist Forest virus infected mice; details: po
Summary of the method: (§2)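 ICR or CD-1 mice of both sexes got one drug dose by the route in the line (ip, po or sc). The drug was a suspension in 0.9% NaCl or in a CMC/polysorbate 80/benzyl alcohol/NaCl vehicle. […] Deaths were recorded daily for 6 days, 24 mice/group. ED50 is the minimal dose protecting 50% of mice, by probit analysis.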

[3] = tested on: Semliki Forest virus; test: Antiviral activity against Forest virus (SFV); summary of the method: as §2
[4] = tested on: Mus musculus; test: The compound was evaluated for the serum interferon response from a single 800 mg/kg intraperitoneal administration in vesicular stomatitis virus on […] cells; Range 50-500 units/mL
Summary of the method: (§3)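 Mice got a single ip 800 mg/kg dose. Blood was drawn 3, 6, 8 and 12 h later from five mice per group and pooled. Interferon titer was measured by plaque reduction with vesicular stomatitis virus on L929 cells. Titer is the reciprocal serum dilution cutting plaques by 50% versus untreated cultures. Peak response within 24 h was banded: ≥2000, ~500-1000, ~50-500, ~10-50 U/mL.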

[5] = tested on: Semliki Forest virus; test: Effective dose administered subcutaneously againist Forest virus infected mice; details: sc; summary of the method: as §2
[6] = tested on: Mus musculus; test: Protection index after intraperitoneal administration (50 mg/kg/day) against herpes simplex virus type-1 (HSV-1) infected mice [protection index=(control mortality-treated mortality)/control mortality]; summary of the method: as §1
[7] = tested on: Mus musculus; test: The compound was evaluated for the serum interferon response from a single 800 mg/kg intraperitoneal administration in vesicular stomatitis virus on […] cells; range 500-1000 units/mL; summary of the method: as §3
[8] = tested on: Mus musculus; test: The compound was evaluated for the serum interferon response from a single 800 mg/kg intraperitoneal administration in vesicular stomatitis virus on […] cells; Range 500-1000 units/mL; summary of the method: as §3
[9] = tested on: Mus musculus; test: Protection index after intraperitoneal administration (25 mg/kg/day) against herpes simplex virus type-1 (HSV-1) infected mice [protection index=(control mortality-treated mortality)/control mortality]; summary of the method: as §1
[10] = tested on: Mus musculus; test: The compound was evaluated for the serum interferon response from a single 800 mg/kg intraperitoneal administration in vesicular stomatitis virus on […] cells; range 50-500; summary of the method: as §3
[11] = tested on: Vesicular stomatitis virus; test: Evaluation for serum interferon response from a single 800 mg/kg intraperitoneal administration in vesicular stomatitis virus on […] cells.; summary of the method: as §3

Compound	Protection index [1]	ED50 [2] [mg/kg]	ED50 [3] [mg/kg]	IFN [4] [mL]	ED50 [5] [mg/kg]	Protection index [6]	IFN [7] [units/mL]	IFN [8] [units/mL]	Protection index [9]	IFN [10] [mL]	IFN [11]
Nc1nc(O)c(Br)c(-c2cccc(C(F)(F)F)c2)n1	0.53	> 400	200	50	> 400	–	–	–	–	–	–
Nc1nc(O)c(I)c(-c2ccccc2F)n1	–	> 400	105	–	> 400	0.67	500	–	–	–	–
Nc1nc(O)c(I)c(-c2cccc(F)c2)n1	–	> 400	10	–	80	–	–	500	0.25	–	–
Nc1nc(O)c(Br)c(-c2cccc(Br)c2)n1	0.47	> 400	110	–	> 400	–	–	–	–	500	–
Nc1nc(O)c(Br)c(-c2cccc(F)c2)n1	–	175	70	–	155	–	–	–	0.64	–	>=2000 ml
Nc1nc(O)c(I)c(-c2cccc(Br)c2)n1	–	> 400	65	–	90	–	–	–	–	500	–
Nc1nc(O)c(Cl)c(-c2cnccn2)n1	0.07	395	110	–	> 400	–	500	–	–	–	–
Nc1nc(O)c(Cl)c(-c2cccc(F)c2)n1	–	> 400	30	–	100	–	–	–	0.61	–	>=2000 ml
